Here are results for four compounds from ChEMBL document CHEMBL2157868, “Design, synthesis, and preliminary biological evaluation of 6-O-glucose-azomycin adducts for diagnosis and therapy of hypoxic tumors” (J Med Chem, 2012).

Each structure is given as a SMILES string. Activity calls are given as the source filed them. No cut-off for these calls is given here.

Assay [1] in a line: Cytotoxicity against mouse KBALB cells after 3 days by MTT assay. In kind it is functional, cell-based. The note with it: 72 h. The method, boiled down:
(§1)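 MTT assay. Exponentially growing cells were seeded at 8 × 10² cells/well and held 24 h at 37 °C in 5% CO₂. Compound from a 2 mM stock in 95% ethanol was added, with a maximum final concentration of 1 mM. Exposure lasted 3 days at 37 °C. MTT was added for 4 h, formazan dissolved in DMSO, and absorbance read at 540 nm. IC50s were estimated from survival plots.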

In assay [2] the test system is HeLa. Put plainly: Cytotoxicity against human HeLa cells assessed as survival fraction under hypoxic condition to hypoxic condition plus sensitizer at 0.5 mM after 30 mins by clonogenic assay relative to control.
For assay [3], the system named is HeLa. Put plainly: Cytotoxicity against human HeLa cells after 3 days by MTT assay. In kind it is functional, cell-based. The note with it: 72 h. The method, boiled down:
as §1

Assay [4] is described as follows: Cytotoxicity against mouse KBALB-STK cells after 3 days by MTT assay. The settings on record: 72 h. The assay is classed as functional, cell-based. The method, boiled down: as §1
A short description of assay [5]: Cytotoxicity against human MOO6X cells assessed as survival fraction ratio under hypoxic condition at 0.5 mM incubated for 30 mins followed by compound wash out measured after 10 to 14 days by clonogenic assay relative to control. In kind it is functional. The method, boiled down: (§2)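 Clonogenic radiosensitization. Cells (300000 per dish, DMEM/F12) were grown 24 h at 37 °C, 5% CO₂, then exposed to compound for 30 min. Hypoxic dishes were degassed by six vacuum/N₂ cycles, and all dishes were shaken 30 min at room temperature. Dishes were ⁶⁰Co γ-irradiated (0–20 Gy) under N₂ or air, then trypsinized and replated. Colonies were grown 10−14 days, stained, and counted, in triplicate. Surviving fractions at 18 Gy were taken from survival plots.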

Assay [6] concerns EMT6. Put plainly: Cytotoxicity against mouse EMT6 cells after 3 days by MTT assay. The assay is classed as functional, cell-based. The note with it: EMT6, 72 h. The method, boiled down: as §1
A short description of assay [7]: Cytotoxicity against human MOO6X cells after 3 days by MTT assay. The assay is classed as functional, cell-based. The note with it: 72 h. The method, boiled down:
as §1

For assay [8], the system named is EMT6. In words: Cytotoxicity against mouse EMT6 cells assessed as survival fraction ratio under hypoxic condition at 0.5 mM incubated for 30 mins followed by compound wash out measured after 10 to 14 days by clonogenic assay relative to control. The assay is classed as functional. The method, boiled down:
as §2

Assay [9] is described as follows: Ratio of IAZA IC50 to compound IC50 for human MOO6X cells. The assay is classed as functional.
Assay [10] addresses T1, Solute carrier family 2, facilitated glucose transporter member 1 (Homo sapiens) (UniProt P11166).
T1 sequence (whole entry): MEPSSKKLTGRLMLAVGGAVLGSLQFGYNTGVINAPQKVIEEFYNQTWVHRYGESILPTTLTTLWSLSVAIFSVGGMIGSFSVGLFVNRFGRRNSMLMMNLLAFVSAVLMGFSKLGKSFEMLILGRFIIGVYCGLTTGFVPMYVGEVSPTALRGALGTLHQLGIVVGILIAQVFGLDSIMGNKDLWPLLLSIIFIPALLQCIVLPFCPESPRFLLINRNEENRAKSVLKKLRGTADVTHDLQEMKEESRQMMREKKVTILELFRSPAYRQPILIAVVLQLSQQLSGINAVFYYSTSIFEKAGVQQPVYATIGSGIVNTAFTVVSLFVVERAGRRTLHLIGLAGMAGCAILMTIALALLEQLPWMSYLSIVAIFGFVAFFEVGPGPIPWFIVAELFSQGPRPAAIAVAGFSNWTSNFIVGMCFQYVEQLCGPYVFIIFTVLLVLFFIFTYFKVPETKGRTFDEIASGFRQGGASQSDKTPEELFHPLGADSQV
In words: Binding affinity to recombinant GLUT1 expressed in Xenopus oocytes assessed as inhibition of [14C]glucose uptake after 20 mins by liquid scintillation counting. The assay is classed as cell-based. The settings on record: Oocyte. The method, boiled down: (§3)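 Xenopus oocytes expressing the GLUT were incubated in groups of 10−12 in Na⁺ transport medium (Hepes, pH 7.5) with [¹⁴C]glucose (1 μCi/mL) and inhibitor for 20 min at 20 °C. Oocytes were washed six times in ice-cold medium, dissolved in 1% SDS, and counted by liquid scintillation. Uptake inhibition was plotted against inhibitor concentration; for GLUT-2, EC50 came from four-parameter logistic fitting.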

In assay [11] the target is T2, Solute carrier family 2, facilitated glucose transporter member 2 (Homo sapiens) (UniProt P11168).
T2 sequence (whole entry): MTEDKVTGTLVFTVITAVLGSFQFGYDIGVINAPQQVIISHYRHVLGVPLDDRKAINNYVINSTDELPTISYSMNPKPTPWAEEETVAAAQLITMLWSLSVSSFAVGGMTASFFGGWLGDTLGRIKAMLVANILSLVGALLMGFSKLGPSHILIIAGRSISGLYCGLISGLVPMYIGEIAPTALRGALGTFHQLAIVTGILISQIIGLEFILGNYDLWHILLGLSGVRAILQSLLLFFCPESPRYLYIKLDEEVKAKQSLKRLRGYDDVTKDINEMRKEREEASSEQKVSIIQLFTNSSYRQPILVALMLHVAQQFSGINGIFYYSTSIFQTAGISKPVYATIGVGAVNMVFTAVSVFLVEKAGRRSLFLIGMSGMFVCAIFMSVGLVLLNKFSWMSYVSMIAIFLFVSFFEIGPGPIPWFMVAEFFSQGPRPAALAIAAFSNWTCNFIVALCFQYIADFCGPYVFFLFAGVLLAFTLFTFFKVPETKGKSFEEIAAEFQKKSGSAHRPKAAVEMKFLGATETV
Put plainly: Binding affinity to recombinant GLUT2 expressed in Xenopus oocytes assessed as inhibition of [14C]glucose uptake after 20 mins by liquid scintillation counting. The settings on record: Oocyte. In kind it is cell-based. The method, boiled down: as §3

Assay [12] concerns EMT6. In words: Cytotoxicity against mouse EMT6 cells assessed as survival fraction ratio under hypoxic condition at 0.1 to 1 mM after 6 hrs relative to control. The assay is classed as functional.

With `O=[N+]([O-])c1nccn1CC([18F])COC[C@H]1OC(O)[C@H](O)[C@@H](O)[C@@H]1O` (mixture of isomers), the IC50 (in assay [1]; with HeLa [3]; in assay [4]; in the assay with EMT6 [6]; in assay [7]) was > 1000 µM in each case. In addition, the Ratio in the assay on HeLa [2] worked out at 1.3; in assay [5], 1.3; in the assay on EMT6 [8], 1.2.

For the compound `O=[N+]([O-])c1nccn1CC(O)COC[C@H]1OC(O)[C@H](O)[C@@H](O)[C@@H]1O` (mixture of isomers), the IC50 in assay [1] is 500 µM; in the assay on HeLa [3], 500 µM; in [4], 500 µM; with EMT6 [6], 600 µM; in assay [7] it was 50 µM. For the same compound, the values for the Ratio (in the assay with HeLa [2]; in assay [5]; with EMT6 [8]) were 1.2, 1 and 1, respectively. Moreover, in [9], the “Ratio IC50” value is on record as 10.

`O=[N+]([O-])c1nccn1/C=C/COC[C@H]1OC(O)[C@H](O)[C@@H](O)[C@@H]1O` (mixture of isomers): the inhibition entry in assay [10] is “Active”. Besides, the Ratio in the assay on HeLa [2] is recorded as 1.7; in assay [5] it was 1.3; in the assay on EMT6 [8], 1.4. In the assay on EMT6 [6], the IC50 was > 1000 µM. For the same compound, the ED50 in [11] amounted to 500 µM.

On to `O=[N+]([O-])c1nccn1[C@H]1O[C@H](C[123I])[C@@H](O)[C@@H]1O` [IODOAZOMYCIN ARABINOSIDE], for which the IC50 is 500 µM in assay [1]; > 1000 µM in the assay with HeLa [3]; 500 µM in assay [4]; > 1000 µM in the assay on EMT6 [6]; > 1000 µM in assay [7]. The Ratio in the assay with EMT6 [12] was found to be 1.5.
